What was measured:
Assay type in all cases: functional
MCF7 = experiment: Growth inhibition of human MCF7 cells after 48 hrs by SRB assay; settings: MCF7, 48 h
Summary of the method: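 In-house assay. Cells were seeded into 96-well plates at a density for exponential growth and treated with a concentration range for 48 h. They were then fixed in 10% (w/v) TCA and stained with sulforhodamine B. The 50% growth-inhibitory concentration relative to control cells was calculated as the mean of three repeats ± standard deviation.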

CCRF-CEM [1] = experiment: Growth inhibition of human CCRF-CEM cells at 10 uM after 48 hrs by sulforhodamine B assay relative to control; settings: read-out: GI
Summary of the method: (§1)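 NCI-60 single-dose screen at 10 μM for 48 h. Percent growth inhibition was measured by sulforhodamine B staining of cellular protein.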

K562 = experiment: Growth inhibition of human K562 cells at 10 uM after 48 hrs by sulforhodamine B assay relative to control; settings: K562, 48 h, read-out: GI; summary of the method: as §1
RPMI-8226 [2] = experiment: Growth inhibition of human RPMI8226 cells at 10 uM after 48 hrs by sulforhodamine B assay relative to control; settings: RPMI-8226, 48 h, read-out: GI
Summary of the method: (§2)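 NCI-60 human cancer cell line screen, single-dose pass: cells exposed to 10 μM for 48 h. Cellular protein content read out by sulforhodamine B staining, and growth inhibition expressed relative to untreated control.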

SR = experiment: Growth inhibition of human SR cells at 10 uM after 48 hrs by sulforhodamine B assay relative to control; settings: read-out: GI
Summary of the method: (§3)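 NCI-60 human cancer cell line screen, single dose of 10 μM for 48 h. Cellular protein content read by sulforhodamine B staining; growth inhibition expressed relative to untreated control.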

A549 [3] = experiment: Growth inhibition of human A549/ATCC cells at 10 uM after 48 hrs by sulforhodamine B assay relative to control; settings: A549, 48 h, read-out: GI; summary of the method: as §1
HOP-62 = experiment: Growth inhibition of human HOP62 cells at 10 uM after 48 hrs by sulforhodamine B assay relative to control; settings: HOP-62, 48 h, read-out: GI; summary of the method: as §1
NCI-H226 = experiment: Growth inhibition of human NCI-H226 cells at 10 uM after 48 hrs by sulforhodamine B assay relative to control; settings: NCI-H226, 48 h, read-out: GI; summary of the method: as §2
HCT-116 = experiment: Growth inhibition of human HCT116 cells at 10 uM after 48 hrs by sulforhodamine B assay relative to control; settings: HCT-116, 48 h, read-out: GI; summary of the method: as §1
SW-620 = experiment: Growth inhibition of human SW620 cells at 10 uM after 48 hrs by sulforhodamine B assay relative to control; settings: SW-620, 48 h, read-out: GI; summary of the method: as §3
SNB-19 = experiment: Growth inhibition of human SNB19 cells at 10 uM after 48 hrs by sulforhodamine B assay relative to control; settings: SNB-19, 48 h, read-out: GI; summary of the method: as §2
Malme-3M = experiment: Growth inhibition of human MALME-3M cells at 10 uM after 48 hrs by sulforhodamine B assay relative to control; settings: read-out: GI; summary of the method: as §1
SK-MEL-2 = experiment: Growth inhibition of human SK-MEL-2 cells at 10 uM after 48 hrs by sulforhodamine B assay relative to control; settings: SK-MEL-2, 48 h, read-out: GI; summary of the method: as §2
UACC-257 [4] = experiment: Growth inhibition of human UACC257 cells at 10 uM after 48 hrs by sulforhodamine B assay relative to control; settings: UACC-257, 48 h, read-out: GI; summary of the method: as §3
OVCAR-3 = experiment: Growth inhibition of human OVCAR3 cells at 10 uM after 48 hrs by sulforhodamine B assay relative to control; settings: OVCAR-3, 48 h, read-out: GI; summary of the method: as §2
OVCAR-5 = experiment: Growth inhibition of human OVCAR5 cells at 10 uM after 48 hrs by sulforhodamine B assay relative to control; settings: OVCAR-5, 48 h, read-out: GI; summary of the method: as §2
OVCAR-8 = experiment: Growth inhibition of human OVCAR8 cells at 10 uM after 48 hrs by sulforhodamine B assay relative to control; settings: OVCAR-8, 48 h, read-out: GI; summary of the method: as §2
SK-OV-3 = experiment: Growth inhibition of human SKOV3 cells at 10 uM after 48 hrs by sulforhodamine B assay relative to control; settings: SK-OV-3, 48 h, read-out: GI; summary of the method: as §2
TK-10 = experiment: Growth inhibition of human TK10 cells at 10 uM after 48 hrs by sulforhodamine B assay relative to control; settings: TK-10, 48 h, read-out: GI; summary of the method: as §3
UO-31 = experiment: Growth inhibition of human UO31 cells at 10 uM after 48 hrs by sulforhodamine B assay relative to control; settings: UO-31, 48 h, read-out: GI; summary of the method: as §3
DU-145 = experiment: Growth inhibition of human DU145 cells at 10 uM after 48 hrs by sulforhodamine B assay relative to control; settings: DU-145, 48 h, read-out: GI; summary of the method: as §1
MDA-MB-231 = experiment: Growth inhibition of human MDA-MB-231 cells at 10 uM after 48 hrs by sulforhodamine B assay relative to control; settings: MDA-MB-231, 48 h, read-out: GI; summary of the method: as §1
BT-549 = experiment: Growth inhibition of human BT549 cells at 10 uM after 48 hrs by sulforhodamine B assay relative to control; settings: BT-549, 48 h, read-out: GI; summary of the method: as §1
CCRF-CEM [5] = experiment: Growth inhibition of human CCRF-CEM cells after 48 hrs by sulforhodamine B assay
Summary of the method: (§4)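 NCI-60 panel screen. Cells were exposed for 48 h at five concentrations between 10 nM and 100 μM. Cellular protein was read by sulforhodamine B staining, and GI50 and total growth inhibition (TGI) concentrations were derived.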

RPMI-8226 [6] = experiment: Growth inhibition of human RPMI8226 cells after 48 hrs by sulforhodamine B assay; settings: RPMI-8226, 48 h
Summary of the method: (§5)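 NCI-60 panel follow-up: five concentrations from 10 nM to 100 μM, 48 h exposure. Growth read by sulforhodamine B protein staining. GI50 derived from the concentration-response, with the concentration for total growth inhibition (TGI) also recorded when below 100 μM.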

A549 [7] = experiment: Growth inhibition of human A549/ATCC cells after 48 hrs by sulforhodamine B assay; settings: A549, 48 h; summary of the method: as §4
NCI-H522 = experiment: Growth inhibition of human NCI-H522 cells after 48 hrs by sulforhodamine B assay; settings: NCI-H522, 48 h; summary of the method: as §5
KM12 = experiment: Growth inhibition of human KM12 cells after 48 hrs by sulforhodamine B assay; settings: KM12, 48 h; summary of the method: as §4
SF-268 = experiment: Growth inhibition of human SF268 cells after 48 hrs by sulforhodamine B assay; settings: SF-268, 48 h; summary of the method: as §5
SF-539 = experiment: Growth inhibition of human SF539 cells after 48 hrs by sulforhodamine B assay; settings: SF-539, 48 h; summary of the method: as §5
SK-MEL-28 = experiment: Growth inhibition of human SK-MEL-28 cells after 48 hrs by sulforhodamine B assay; settings: SK-MEL-28, 48 h; summary of the method: as §5
UACC-257 [8] = experiment: Growth inhibition of human UACC257 cells after 48 hrs by sulforhodamine B assay; settings: UACC-257, 48 h
Summary of the method: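 NCI-60 panel cells treated at five concentrations from 10 nM to 100 μM for 48 h. Read-out by sulforhodamine B protein stain. GI50 and total growth inhibition (TGI, if below 100 μM) taken from the concentration-response data.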

Row | SMILES | GI50 (MCF7) [µM] | inhibition of growth at 10 µM (CCRF-CEM [1]) [%] | inhibition of growth at 10 µM (K562) [%] | inhibition of growth at 10 µM (RPMI-8226 [2]) [%] | inhibition of growth at 10 µM (SR) [%] | inhibition of growth at 10 µM (A549 [3]) [%] | inhibition of growth at 10 µM (HOP-62) [%] | inhibition of growth at 10 µM (NCI-H226) [%] | inhibition of growth at 10 µM (HCT-116) [%] | inhibition of growth at 10 µM (SW-620) [%] | inhibition of growth at 10 µM (SNB-19) [%] | inhibition of growth at 10 µM (Malme-3M) [%] | inhibition of growth at 10 µM (SK-MEL-2) [%] | inhibition of growth at 10 µM (UACC-257 [4]) [%] | inhibition of growth at 10 µM (OVCAR-3) [%] | inhibition of growth at 10 µM (OVCAR-5) [%] | inhibition of growth at 10 µM (OVCAR-8) [%] | inhibition of growth at 10 µM (SK-OV-3) [%] | inhibition of growth at 10 µM (TK-10) [%] | inhibition of growth at 10 µM (UO-31) [%] | other results
1 | Cc1noc(C)c1-c1cc(O)cc(C(O)c2ccccc2)c1 (stereo not given) | 1.25 to 1.7 | 53.3 | 57.9 | 85.1 | 72.9 | 44.6 | 52.8 | 34.5 | 42 | 27.9 | 47.3 | 40 | 39.6 | 59.6 | 53.3 | 26.7 | 61.4 | 56.3 | 87.4 | 83.1 | inhibition of growth at 10 µM (DU-145): 12.5%; inhibition of growth at 10 µM (MDA-MB-231): 37.6%; inhibition of growth at 10 µM (BT-549): 35.3%; GI50 (CCRF-CEM [5]): 14.8 µM; GI50 (RPMI-8226 [6]): 1.94 µM; TGI (RPMI-8226 [6]): 9.7 µM; GI50 (A549 [7]): 22.4 µM; GI50 (NCI-H522): 27 µM; GI50 (KM12): 8.2 µM; GI50 (SF-268): 39.3 µM; GI50 (SF-539): 4.56 µM; GI50 (SK-MEL-28): 9.15 µM; GI50 (UACC-257 [8]): 4.66 µM
2 | COc1ccccc1S(=O)(=O)Nc1ccc2c(c1)CN(C)C(=O)N2 | 1.5 | 51.1 | 71.4 | 95.7 | 64 | 49.5 | 55.7 | 37 | 50.3 | 40.6 | 45.9 | 67.8 | 52.4 | 66.2 | 67.8 | 25.5 | 43.8 | 50.9 | 82.7 | 89.8 | inhibition of growth at 10 µM (DU-145): 22.2%; inhibition of growth at 10 µM (MDA-MB-231): 45.3%; inhibition of growth at 10 µM (BT-549): -0.7%; GI50 (CCRF-CEM [5]): 7.8 µM; GI50 (RPMI-8226 [6]): 2.2 µM; GI50 (A549 [7]): 19.5 µM; GI50 (NCI-H522): 8.7 µM; GI50 (KM12): 10.7 µM; GI50 (SF-268): 28.8 µM; GI50 (SF-539): 4.5 µM; GI50 (SK-MEL-28): 6.2 µM; GI50 (UACC-257 [8]): 3.6 µM
